Experimental data: ChEMBL document CHEMBL4732116, “Discovery of novel CA-4 analogs as dual inhibitors of tubulin polymerization and PD-1/PD-L1 interaction for cancer treatment” (Eur J Med Chem, 2021)
Calls of active or inactive are those of the source. The rule behind the calls is not given here.

Experiments:
Sus scrofa = species on record: Sus scrofa; assay: (§1) Inhibition of pig brain tubulin polymerization by spectrophotometric method; format: tissue-based
Method in brief: (§2)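 Pig brain tubulin (three assembly/disassembly cycles, phosphocellulose P11 purification) mixed with compound at various concentrations in PEM buffer (100 mM PIPES, 1 mM MgCl2, 1 mM EGTA) with 1 mM GTP, 5% glycerol; polymerization read at 340 nm, 37 °C; plateau absorbance used.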

MC-38 = assay: Antiproliferative activity against mouse MC38 cells assessed as reduction in cell viability measured after 48 hrs by CCK8 assay; format: functional, cell-based; conditions: MC-38, 48 h
Method in brief: (§3)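 Cells pre-incubated 24 h at 37 °C, 5% CO2, then exposed to compounds over a concentration range in medium with 0.1% DMSO for a further 48 h at 37 °C. CCK-8 read-out as absorbance at 450 nm. IC50 taken from dose-response curves. Three independent experiments.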

HepG2 = assay: Antiproliferative activity against human HepG2 cells assessed as reduction in cell viability measured after 48 hrs by CCK8 assay; format: functional, cell-based; conditions: HepG2, 48 h; method in brief: as §3
[1] = Antiproliferative activity against human A549/PTX cells assessed as reduction in cell viability measured after 48 hrs by CCK8 assay; format: functional, cell-based; conditions: A549/Taxol; method in brief: as §3
B16-F10 = assay: Antiproliferative activity against mouse B16-F10 cells assessed as reduction in cell viability measured after 48 hrs by CCK8 assay; format: functional, cell-based; conditions: B16-F10, 48 h; method in brief: as §3
HeLa = assay: Antiproliferative activity against human HeLa cells assessed as reduction in cell viability measured after 48 hrs by CCK8 assay; format: functional, cell-based; method in brief: as §3
HEK293 = assay: Cytotoxicity against HEK293 cells assessed as reduction in cell viability measured after 48 hrs by CCK8 assay; format: cell-based; conditions: Homo sapiens, HEK293, 48 h; method in brief: as §3
[2] = biological target: Programmed cell death protein 1/Programmed cell death 1 ligand 1 (Homo sapiens, UniProt Q9NZQ7); assay: Inhibition of PD1/PDL1 (unknown origin) protein-protein interaction measured after 15 mins by HTRF assay; format: protein-complex assay
NCM460 = assay: Cytotoxicity against human NCM460 cells assessed as reduction in cell viability measured after 48 hrs by CCK8 assay; format: cell-based; conditions: NCM460, 48 h; method in brief: as §3
[3] = as §1; format: tissue-based, Sus scrofa; method in brief: as §2
Tubulin (Homo sapiens) = Tubulin (Homo sapiens) (UniProt P68371+Q9H4B7+P0DPH7+P68366+Q13509+Q71U36+P04350+Q3ZCM7+P07437+P68363+Q9BQE3+Q6PEY2+Q13885+Q9BVA1+Q9BUF5); assay: Disruption of microtubule network in human HepG2 cells at 5 uM measured after 24 hrs by immunofluorescence assay; format: cell-based
Method in brief: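 HepG2 cells on glass coverslips, treated 24 h after plating for 24 h (vehicle 0.1% DMSO). Fixed 15 min in 4% formaldehyde, permeabilized 5 min in 0.2% Triton X-100, blocked 30 min in 5% BSA. Immunostained with anti-tubulin antibody, then imaged by confocal laser scanning.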

Programmed cell death protein 1/Programmed cell death 1 ligand 1, sequence (Q15116 whole entry): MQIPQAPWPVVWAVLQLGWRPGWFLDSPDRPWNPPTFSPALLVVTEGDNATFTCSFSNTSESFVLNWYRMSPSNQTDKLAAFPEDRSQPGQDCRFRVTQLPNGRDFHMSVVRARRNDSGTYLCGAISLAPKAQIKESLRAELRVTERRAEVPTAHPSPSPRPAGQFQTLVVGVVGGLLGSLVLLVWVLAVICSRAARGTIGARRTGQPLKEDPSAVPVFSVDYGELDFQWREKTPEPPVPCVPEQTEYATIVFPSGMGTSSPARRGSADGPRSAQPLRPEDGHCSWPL
Programmed cell death protein 1/Programmed cell death 1 ligand 1, sequence (Q9NZQ7 whole entry): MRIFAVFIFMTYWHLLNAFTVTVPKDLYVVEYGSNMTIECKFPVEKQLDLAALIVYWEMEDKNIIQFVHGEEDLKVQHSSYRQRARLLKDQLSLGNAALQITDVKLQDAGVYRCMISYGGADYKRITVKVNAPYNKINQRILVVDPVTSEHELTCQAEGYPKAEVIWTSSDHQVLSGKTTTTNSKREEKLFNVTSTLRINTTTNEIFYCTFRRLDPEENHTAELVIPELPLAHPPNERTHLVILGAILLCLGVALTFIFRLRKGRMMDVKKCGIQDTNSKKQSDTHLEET

Compound | inhibition (Sus scrofa) | IC50 (MC-38) | IC50 (HepG2) | IC50 [1] | IC50 (B16-F10) | IC50 (HeLa) | IC50 (HEK293) | IC50 [2] | IC50 (NCM460) | IC50 [3] | inhibition (Tubulin (Homo sapiens))
CC(=O)O[C@H]1C(=O)[C@@]2(C)[C@H]([C@H](OC(=O)c3ccccc3)[C@]3(O)C[C@H](OC(=O)[C@H](O)[C@@H](NC(=O)c4ccccc4)c4ccccc4)C(C)=C1C3(C)C)[C@]1(OC(C)=O)CO[C@@H]1C[C@@H]2O | inactive | – | – | – | – | – | – | – | – | – | –
COc1ccc(/C=C\c2cc(OC)c(OC)c(OC)c2)cc1OCc1ccc(CNCCN(C)C)cc1 | – | 1.4 µM | 4.4 µM | 1.6 µM | > 10 µM | 9.4 µM | 39 µM | > 100 µM | 35 µM | – | –
COc1ccc(/C=C\c2cc(OC)c(OC)c(OC)c2)cc1OCc1ccc(CN2CCCCC2C(=O)NCCN)cc1 (configuration not stated) | – | > 10 µM | 4.8 µM | 2.7 µM | 4.6 µM | 7.3 µM | > 50 µM | 65.7 µM | > 50 µM | – | –
COc1ccc(/C=C\c2cc(OC)c(OC)c(OC)c2)cc1OCc1ccc(CN2CCCC[C@@H]2C(=O)O)cc1 | – | > 10 µM | > 10 µM | > 20 µM | > 10 µM | > 10 µM | 42 µM | > 100 µM | > 50 µM | – | –
COc1ccc(/C=C\c2cc(OC)c(OC)c(OC)c2)cc1OCc1ccc(CN[C@H](C(=O)O)[C@H](C)O)cc1 | – | > 10 µM | > 10 µM | > 20 µM | > 10 µM | > 10 µM | > 50 µM | 58.6 µM | > 50 µM | – | –
COc1ccc(/C=C\c2cc(OC)c(OC)c(OC)c2)cc1OCc1ccc(CN2CC[C@H](C(=O)O)C2)cc1 | – | > 10 µM | 6.4 µM | 12 µM | 7 µM | > 10 µM | > 50 µM | 38.6 µM | > 50 µM | – | –
COc1ccc(/C=C\c2cc(OC)c(OC)c(OC)c2)cc1OCc1ccc(CN2C[C@H](O)C[C@@H]2C(=O)O)cc1 | – | > 10 µM | > 10 µM | > 20 µM | > 10 µM | > 10 µM | > 50 µM | > 100 µM | > 50 µM | – | –
COc1ccc(/C=C\c2cc(OC)c(OC)c(OC)c2)cc1OCc1ccc(CN2CC[C@H](O)C2)cc1 | – | 7.2 µM | 6.6 µM | 5.9 µM | > 10 µM | 10.5 µM | > 50 µM | 90 µM | 51 µM | – | –
COc1ccc(/C=C\c2cc(OC)c(OC)c(OC)c2)cc1OCc1ccc(CNCCO)cc1 | – | 1.2 µM | 5.9 µM | 0.8 µM | 6.6 µM | 4.4 µM | > 50 µM | 90.5 µM | 39 µM | – | –
COc1ccc(/C=C\c2cc(OC)c(OC)c(OC)c2)cc1OCc1ccc(CO)cc1 | – | 5.7 µM | 2.4 µM | 12 µM | 6.6 µM | 7.6 µM | 37 µM | > 100 µM | > 50 µM | – | –
COc1ccc(/C=C\c2cc(OC)c(OC)c(OC)c2)cc1O [COMBRETASTATIN A4] | – | 0.08 µM | 0.59 µM | 0.62 µM | 0.05 µM | 0.06 µM | 11 µM | > 100 µM | 12 µM | 4.31 µM | –
COc1ccc(/C=C\c2cc(OC)c(OC)c(OC)c2)cc1OCc1ccc(CN2CC[C@@H](O)C2)cc1 | – | 6.9 µM | 6.2 µM | 8.9 µM | > 10 µM | > 10 µM | > 50 µM | > 100 µM | 53 µM | – | –
COc1ccc(/C=C\c2cc(OC)c(OC)c(OC)c2)cc1OCc1ccc(CN[C@H](C(=O)O)[C@@H](C)O)cc1 | – | > 10 µM | > 10 µM | > 20 µM | 5.4 µM | > 10 µM | > 50 µM | 50.7 µM | > 50 µM | – | –
COc1ccc(/C=C\c2cc(OC)c(OC)c(OC)c2)cc1OCc1ccc(CNC(C)(C)C(=O)O)cc1 | – | > 10 µM | 6.5 µM | > 20 µM | > 10 µM | > 10 µM | > 50 µM | > 100 µM | > 50 µM | – | –
COc1ccc(/C=C\c2cc(OC)c(OC)c(OC)c2)cc1OCc1ccc(CN2CC[C@@H](C(=O)O)C2)cc1 | – | 6.3 µM | 2.3 µM | > 20 µM | > 10 µM | 12.8 µM | 27 µM | > 100 µM | > 50 µM | > 200 µM | –
COc1ccc(/C=C\c2cc(OC)c(OC)c(OC)c2)cc1OCc1ccc(CNCCNC(C)=O)cc1 | – | 1.8 µM | 6.1 µM | 1.1 µM | 2.5 µM | 6.4 µM | > 50 µM | 44.8 µM | 54 µM | 60.7 µM | –
COc1ccc(/C=C\c2cc(OC)c(OC)c(OC)c2)cc1OCc1ccc(CN2CC(C(=O)O)C2)cc1 | – | > 10 µM | > 10 µM | > 20 µM | > 10 µM | 6.5 µM | > 50 µM | 42 µM | > 50 µM | – | –
COc1ccc(/C=C\c2cc(OC)c(OC)c(OC)c2)cc1OCc1ccc(C=O)cc1 | – | – | – | – | – | – | – | – | – | – | Active
COc1ccc(/C=C\c2cc(OC)c(OC)c(OC)c2)cc1OCc1ccc(CN2CCCC[C@H]2C(=O)O)cc1 | – | > 10 µM | > 10 µM | > 20 µM | > 10 µM | > 10 µM | > 50 µM | > 100 µM | > 50 µM | > 200 µM | –
COc1ccc(/C=C\c2cc(OC)c(OC)c(OC)c2)cc1OCc1ccc(CN2CCCCC2C(=O)O)cc1 (configuration not stated) | – | 5.4 µM | 3.1 µM | 10.2 µM | > 10 µM | 14.2 µM | > 50 µM | > 100 µM | > 50 µM | – | –
COc1ccc(/C=C\c2cc(OC)c(OC)c(OC)c2)cc1OCc1ccc(CN2C[C@H](O)[C@@H](F)C2)cc1 | – | > 10 µM | 5.3 µM | 19.2 µM | > 10 µM | 9.2 µM | 29 µM | 52 µM | 38 µM | – | –
COc1ccc(/C=C\c2cc(OC)c(OC)c(OC)c2)cc1OCc1ccc(CN2CCCCC2C(=O)NCCNC(=O)OC(C)(C)C)cc1 (configuration not stated) | – | 1.9 µM | 1.1 µM | 15 µM | 4.7 µM | 2 µM | 48 µM | > 100 µM | 28 µM | 202 µM | –
